This is an account of results in ChEMBL document CHEMBL4376814, “Novel cyclin-dependent kinase 9 (CDK9) inhibitor with suppression of cancer stemness activity against non-small-cell lung cancer” (Eur J Med Chem, 2019).

The target in one data set is CDK6/cyclin D3 (Homo sapiens, UniProt Q00534). The data set can be described thus: Inhibition of recombinant full-length human CDK6/cyclinD3 using histone H1 as substrate measured after 40 mins in presence of [gamma33P]ATP by scintillation counting method. Format: protein-complex assay.
A further data set addresses CDK9/cyclin T1 (Homo sapiens, UniProt P50750). The data set can be described thus: Inhibition of recombinant full-length human CDK9/cyclinT1 using KTFCGTPEYLAPEVRREPRILSEEEQEMFRDFDYIADWC peptide as substrate measured after 40 mins in presence of [gamma33P]ATP by scintillation counting method. Format: protein-complex assay. The essentials:
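IC50 against CDK9/cyclin T1, determined by the outsourced Eurofins KinaseProfiler service. Values are the mean of two independent experiments.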

The next data set relates to A549. The data set can be described thus: Induction of apoptosis in human A549 cells assessed as necrotic cells at 0.5 uM after 48 hrs by AnnexinV-FITC/PI staining-based flow cytometric analysis (reference value: 0.664%). Format: functional.
In data set [1] the test system is NCI-H1299. The data set is described as follows: Induction of apoptosis in human H1299 cells assessed as late apoptotic cells at 0.5 uM after 48 hrs by AnnexinV-FITC/PI staining-based flow cytometric analysis (reference value: 1.77%). Format: functional. For orientation: A flow cytometer gives signals particle by particle.
Data set [2] deals with NCI-H1299. The data set is described as follows: Induction of apoptosis in human H1299 cells assessed as increase in cleaved caspase 3 expression at 0.25 to 1 uM after 24 hrs by Western blot analysis. Format: functional, cell-based. The essentials: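 A549 or H1299 cells exposed to the indicated concentrations for 24 h. Protein extracts then immunoblotted for apoptosis-pathway proteins (Bcl2, Bim, cleaved caspase 3).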
(In western blotting, separated proteins are transferred to a membrane and probed.)

Data set [3] can be described thus: Intrinsic clearance in human liver microsomes at 2 uM in presence of NADPH measured up to 1 hr by HPLC analysis. Format: ADME, Microsome. For orientation: Microsomes from liver hold many membrane-bound enzymes, among them those of drug oxidation.
Data set [4] addresses 5'-AMP-activated protein kinase catalytic subunit alpha-1 (Homo sapiens) (UniProt Q13131). The data set is described as follows: Inhibition of full length recombinant human AMPK alpha1 at 1 uM using AMARAASAAALARRR as substrate measured after 40 mins in presence of [gamma33P]ATP by scintillation counting method relative to control. The method in brief:
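Single-point inhibition at 1 µM was measured in the Eurofins KinaseProfiler panel. Values are the mean of two independent experiments.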

Data set [5] concerns the target Hepatocyte growth factor receptor (Homo sapiens) (UniProt P08581). The data set is described as follows: Inhibition of recombinant human MET A1209G/V1290L mutant (974 to end residues) at 1 uM using KKKGQEEEYVFIE as substrate measured after 40 mins in presence of [gamma33P]ATP by scintillation counting method relative to control.
For data set [6], the target named is Cyclin-dependent kinase 1/cyclin B1 (Homo sapiens) (UniProt P06493+P14635). The data set can be described thus: Inhibition of recombinant full-length human CDK1/cyclinB at 1 uM using Histone H1 as substrate measured after 40 mins in presence of [gamma33P]ATP by scintillation counting method relative to control. Format: protein-complex assay.
Data set [7] deals with CDK4/Cyclin D3 (Homo sapiens) (UniProt P11802+P30281). The data set can be described thus: Inhibition of recombinant full-length human CDK4/cyclinD3 at 1 uM using Rb fragment as substrate measured after 40 mins in presence of [gamma33P]ATP by scintillation counting method relative to control. Format: protein-complex assay. The essentials:
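Percent inhibition of kinase activity at a single compound concentration, measured by the outsourced Eurofins KinaseProfiler panel. Values are the mean of two independent experiments.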

Data set [8] addresses Serine/threonine-protein kinase Nek9 (Homo sapiens) (UniProt Q8TD19). The data set can be described thus: Inhibition of recombinant human NEK9 (1 to 324 residues) at 1 uM using myelin basic protein as substrate measured after 40 mins in presence of [gamma33P]ATP by scintillation counting method relative to control.
Data set [9] addresses Ephrin type-A receptor 3 (Homo sapiens) (UniProt P29320). The data set can be described thus: Inhibition of recombinant human EphA3 (568 to end residues) at 1 uM using poly(Glu, Tyr) 4:1 as substrate measured after 40 mins in presence of [gamma33P]ATP by scintillation counting method relative to control.
The target of data set [10] is Fibroblast growth factor receptor 3 (Homo sapiens) (UniProt P22607). The data set can be described thus: Inhibition of recombinant human FGFR3 (447 to 761 residues) at 1 uM using poly(Glu, Tyr) 4:1 as substrate measured after 40 mins in presence of [gamma33P]ATP by scintillation counting method relative to control.
The target in data set [11] is cGMP-dependent protein kinase 2 (Homo sapiens) (UniProt Q13237). The data set can be described thus: Inhibition of recombinant full-length human PRKG2 at 1 uM using KKLRRTLSFAEPG as substrate measured after 40 mins in presence of [gamma33P]ATP by scintillation counting method relative to control.
Sequence of cGMP-dependent protein kinase 2 (Homo sapiens) (Q13237 whole entry): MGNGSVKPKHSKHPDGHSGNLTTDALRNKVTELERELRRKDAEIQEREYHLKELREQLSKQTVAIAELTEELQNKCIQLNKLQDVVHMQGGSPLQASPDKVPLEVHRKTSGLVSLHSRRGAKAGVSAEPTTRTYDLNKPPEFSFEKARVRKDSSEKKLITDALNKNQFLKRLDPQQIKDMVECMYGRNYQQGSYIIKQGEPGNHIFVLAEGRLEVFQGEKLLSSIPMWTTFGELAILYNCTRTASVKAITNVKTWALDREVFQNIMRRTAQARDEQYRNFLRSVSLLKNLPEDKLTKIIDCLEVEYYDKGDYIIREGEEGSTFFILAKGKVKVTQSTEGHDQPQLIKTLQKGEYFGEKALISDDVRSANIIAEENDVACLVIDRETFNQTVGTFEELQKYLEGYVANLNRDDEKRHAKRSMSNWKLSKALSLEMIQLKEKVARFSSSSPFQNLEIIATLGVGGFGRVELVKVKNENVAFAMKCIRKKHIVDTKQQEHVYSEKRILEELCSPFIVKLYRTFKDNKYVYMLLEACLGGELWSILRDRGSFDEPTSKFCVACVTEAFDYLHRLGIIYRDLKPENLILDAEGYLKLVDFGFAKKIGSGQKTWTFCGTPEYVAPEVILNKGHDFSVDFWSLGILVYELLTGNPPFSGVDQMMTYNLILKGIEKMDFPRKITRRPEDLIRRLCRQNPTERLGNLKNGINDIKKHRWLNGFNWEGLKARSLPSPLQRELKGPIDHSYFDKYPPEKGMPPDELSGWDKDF
Data set [12] deals with Mitogen-activated protein kinase 12 (Homo sapiens) (UniProt P53778). The data set is described as follows: Inhibition of recombinant full-length human SAPK3 at 1 uM using myelin basic protein as substrate measured after 40 mins in presence of [gamma33P]ATP by scintillation counting method relative to control.
Sequence of Mitogen-activated protein kinase 12 (Homo sapiens) (P53778 whole entry): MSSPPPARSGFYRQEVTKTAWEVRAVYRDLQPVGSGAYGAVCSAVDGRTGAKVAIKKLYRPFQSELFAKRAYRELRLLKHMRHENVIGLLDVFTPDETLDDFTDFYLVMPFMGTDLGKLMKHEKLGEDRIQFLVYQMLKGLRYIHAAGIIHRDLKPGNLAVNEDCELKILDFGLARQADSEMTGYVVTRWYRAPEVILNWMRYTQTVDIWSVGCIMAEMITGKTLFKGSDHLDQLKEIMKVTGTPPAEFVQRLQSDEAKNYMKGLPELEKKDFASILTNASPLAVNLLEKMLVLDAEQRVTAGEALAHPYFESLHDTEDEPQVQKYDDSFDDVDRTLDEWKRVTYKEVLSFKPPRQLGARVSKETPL
For data set [13], the system named is Macrophage colony-stimulating factor 1 receptor (Homo sapiens), P07333 [Y969C]. The data set can be described thus: Inhibition of recombinant human Fms (538 to end residues) Y969C mutant at 1 uM using EEEEYEEEEEEYYIIEEEEEEYEEEEEEYYEEEEEEKKKK as substrate measured after 40 mins in presence of [gamma33P]ATP by scintillation counting method relative to control.

For data set [14], the target named is G protein-coupled receptor kinase 5 (Homo sapiens) (UniProt P34947). The data set can be described thus: Inhibition of recombinant full-length human GRK5 at 1 uM using casein as substrate measured after 40 mins in presence of [gamma33P]ATP by scintillation counting method relative to control.
Data set [15] deals with Insulin receptor (Homo sapiens) (UniProt P06213). The data set is described as follows: Inhibition of recombinant human activated IR (1005 to 1310 residues) at 1 uM using KKKSPGEYVNIEFG as substrate measured after 40 mins in presence of [gamma33P]ATP by scintillation counting method relative to control.
The target in data set [16] is Tyrosine-protein kinase SYK (Homo sapiens) (UniProt P43405). The data set is described as follows: Inhibition of recombinant full-length human Syk at 1 uM using poly(Glu, Tyr) 4:1 as substrate measured after 40 mins in presence of [gamma33P]ATP by scintillation counting method relative to control.
Data set [17] concerns the target Serine/threonine-protein kinase ULK3 (Homo sapiens) (UniProt Q6PHR2). The data set is described as follows: Inhibition of recombinant full-length human ULK3 at 1 uM using casein as substrate measured after 40 mins in presence of [gamma33P]ATP by scintillation counting method relative to control.
In data set [18] the target is Mitogen-activated protein kinase 10 (Homo sapiens) (UniProt P53779). The data set can be described thus: Inhibition of recombinant full-length human JNK3 at 1 uM using peptide as substrate measured after 40 mins in presence of [gamma33P]ATP by scintillation counting method relative to control.
Sequence of Mitogen-activated protein kinase 10 (Homo sapiens) (P53779 whole entry): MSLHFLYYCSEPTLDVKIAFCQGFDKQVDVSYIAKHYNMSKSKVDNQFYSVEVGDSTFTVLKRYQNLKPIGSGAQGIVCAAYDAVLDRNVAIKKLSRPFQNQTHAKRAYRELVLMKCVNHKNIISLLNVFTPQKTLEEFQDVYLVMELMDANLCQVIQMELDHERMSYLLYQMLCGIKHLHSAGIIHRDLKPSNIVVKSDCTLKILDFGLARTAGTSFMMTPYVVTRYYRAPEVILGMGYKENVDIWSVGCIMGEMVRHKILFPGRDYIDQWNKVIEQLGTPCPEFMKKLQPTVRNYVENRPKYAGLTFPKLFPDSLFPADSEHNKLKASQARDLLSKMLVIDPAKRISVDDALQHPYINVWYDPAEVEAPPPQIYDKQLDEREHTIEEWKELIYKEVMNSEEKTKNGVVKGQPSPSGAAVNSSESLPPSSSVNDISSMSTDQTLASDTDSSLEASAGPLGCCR
Data set [19] has as its target Wee1-like protein kinase (Homo sapiens) (UniProt P30291). The data set is described as follows: Inhibition of recombinant human Wee1 (214 to end residues) at 1 uM using LSNLYHQGKFLQTFCGSPLYRRR as substrate measured after 40 mins in presence of [gamma33P]ATP by scintillation counting method relative to control.
The target of data set [20] is Tyrosine-protein kinase ZAP-70 (Homo sapiens) (UniProt P43403). The data set can be described thus: Inhibition of recombinant full-length human ZAP-70 at 1 uM using poly(Glu, Tyr) 4:1 as substrate measured after 40 mins in presence of [gamma33P]ATP by scintillation counting method relative to control.
Sequence of Tyrosine-protein kinase ZAP-70 (Homo sapiens) (P43403 whole entry): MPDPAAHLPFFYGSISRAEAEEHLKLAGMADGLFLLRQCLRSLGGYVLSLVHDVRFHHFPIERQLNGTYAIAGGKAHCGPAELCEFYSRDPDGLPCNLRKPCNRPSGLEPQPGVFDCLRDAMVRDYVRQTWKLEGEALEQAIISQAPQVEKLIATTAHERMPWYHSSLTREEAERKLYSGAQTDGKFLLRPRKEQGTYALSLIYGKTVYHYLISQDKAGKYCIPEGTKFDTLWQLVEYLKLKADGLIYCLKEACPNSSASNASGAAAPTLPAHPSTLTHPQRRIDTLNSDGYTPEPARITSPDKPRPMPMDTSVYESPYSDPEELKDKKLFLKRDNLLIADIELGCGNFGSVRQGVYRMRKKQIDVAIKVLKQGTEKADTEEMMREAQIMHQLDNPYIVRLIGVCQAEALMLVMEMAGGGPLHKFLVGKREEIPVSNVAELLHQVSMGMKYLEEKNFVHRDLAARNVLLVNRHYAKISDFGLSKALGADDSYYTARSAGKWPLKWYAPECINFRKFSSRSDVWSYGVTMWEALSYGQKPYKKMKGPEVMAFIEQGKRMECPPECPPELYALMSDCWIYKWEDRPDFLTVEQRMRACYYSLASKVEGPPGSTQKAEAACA

Structures are written as SMILES. The source made the active and inactive calls. No cut-off for these calls is given here.

Sequence of Hepatocyte growth factor receptor (Homo sapiens) (P08581 whole entry): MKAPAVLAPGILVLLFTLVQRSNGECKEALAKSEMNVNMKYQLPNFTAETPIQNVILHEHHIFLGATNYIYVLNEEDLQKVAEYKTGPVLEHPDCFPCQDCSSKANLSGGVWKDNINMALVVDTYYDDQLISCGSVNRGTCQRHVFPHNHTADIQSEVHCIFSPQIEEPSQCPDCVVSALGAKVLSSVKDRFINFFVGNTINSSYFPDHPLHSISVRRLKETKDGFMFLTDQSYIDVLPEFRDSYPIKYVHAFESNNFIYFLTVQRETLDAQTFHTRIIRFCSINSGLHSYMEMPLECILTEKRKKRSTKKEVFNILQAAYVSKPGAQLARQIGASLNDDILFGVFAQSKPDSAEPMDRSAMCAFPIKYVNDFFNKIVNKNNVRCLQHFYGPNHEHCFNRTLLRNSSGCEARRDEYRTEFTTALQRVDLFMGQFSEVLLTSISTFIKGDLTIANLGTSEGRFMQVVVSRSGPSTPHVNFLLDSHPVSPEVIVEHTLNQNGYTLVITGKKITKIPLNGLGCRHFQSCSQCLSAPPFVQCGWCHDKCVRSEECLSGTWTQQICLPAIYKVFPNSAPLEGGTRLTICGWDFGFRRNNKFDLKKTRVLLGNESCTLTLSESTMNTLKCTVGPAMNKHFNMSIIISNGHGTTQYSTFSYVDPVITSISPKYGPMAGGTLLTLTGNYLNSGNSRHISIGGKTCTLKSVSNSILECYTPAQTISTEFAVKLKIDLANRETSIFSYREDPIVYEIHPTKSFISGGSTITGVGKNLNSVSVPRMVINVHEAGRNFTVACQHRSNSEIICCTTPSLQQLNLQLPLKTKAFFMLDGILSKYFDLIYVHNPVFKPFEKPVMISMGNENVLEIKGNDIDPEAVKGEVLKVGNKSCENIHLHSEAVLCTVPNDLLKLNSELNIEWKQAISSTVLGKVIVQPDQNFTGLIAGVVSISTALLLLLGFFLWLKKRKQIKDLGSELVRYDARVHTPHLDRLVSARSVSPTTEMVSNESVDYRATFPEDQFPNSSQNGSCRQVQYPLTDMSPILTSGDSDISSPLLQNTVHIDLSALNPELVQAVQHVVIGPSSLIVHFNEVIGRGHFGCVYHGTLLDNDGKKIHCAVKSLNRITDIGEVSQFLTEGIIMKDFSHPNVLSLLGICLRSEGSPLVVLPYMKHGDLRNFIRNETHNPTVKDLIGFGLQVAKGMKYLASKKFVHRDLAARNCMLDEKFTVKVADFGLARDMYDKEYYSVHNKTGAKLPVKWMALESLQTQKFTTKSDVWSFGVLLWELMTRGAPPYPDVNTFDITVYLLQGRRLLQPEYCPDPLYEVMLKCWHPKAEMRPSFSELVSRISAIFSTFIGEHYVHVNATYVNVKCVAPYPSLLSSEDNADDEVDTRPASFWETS
Sequence of CDK9/cyclin T1 (O60563 whole entry): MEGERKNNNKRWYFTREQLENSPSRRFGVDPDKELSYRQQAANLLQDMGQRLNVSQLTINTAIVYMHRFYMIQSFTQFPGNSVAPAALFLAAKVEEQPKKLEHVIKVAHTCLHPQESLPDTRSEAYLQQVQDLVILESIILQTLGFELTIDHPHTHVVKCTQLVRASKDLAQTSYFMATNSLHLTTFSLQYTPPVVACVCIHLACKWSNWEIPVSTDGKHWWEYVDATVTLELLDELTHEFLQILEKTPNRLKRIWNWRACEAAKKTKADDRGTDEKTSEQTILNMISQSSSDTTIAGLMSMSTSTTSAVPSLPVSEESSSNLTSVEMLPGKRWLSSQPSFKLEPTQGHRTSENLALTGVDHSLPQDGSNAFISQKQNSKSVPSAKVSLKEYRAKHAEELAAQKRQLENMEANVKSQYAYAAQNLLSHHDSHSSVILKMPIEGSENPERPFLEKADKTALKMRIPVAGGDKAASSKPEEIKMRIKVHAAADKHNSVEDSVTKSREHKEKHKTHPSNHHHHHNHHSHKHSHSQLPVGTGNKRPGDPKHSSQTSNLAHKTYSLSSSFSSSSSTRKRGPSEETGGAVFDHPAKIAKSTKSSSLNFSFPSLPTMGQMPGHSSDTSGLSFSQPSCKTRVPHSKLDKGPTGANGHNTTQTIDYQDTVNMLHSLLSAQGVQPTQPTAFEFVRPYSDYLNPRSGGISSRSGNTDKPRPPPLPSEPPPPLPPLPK
Sequence of CDK9/cyclin T1 (P50750 whole entry): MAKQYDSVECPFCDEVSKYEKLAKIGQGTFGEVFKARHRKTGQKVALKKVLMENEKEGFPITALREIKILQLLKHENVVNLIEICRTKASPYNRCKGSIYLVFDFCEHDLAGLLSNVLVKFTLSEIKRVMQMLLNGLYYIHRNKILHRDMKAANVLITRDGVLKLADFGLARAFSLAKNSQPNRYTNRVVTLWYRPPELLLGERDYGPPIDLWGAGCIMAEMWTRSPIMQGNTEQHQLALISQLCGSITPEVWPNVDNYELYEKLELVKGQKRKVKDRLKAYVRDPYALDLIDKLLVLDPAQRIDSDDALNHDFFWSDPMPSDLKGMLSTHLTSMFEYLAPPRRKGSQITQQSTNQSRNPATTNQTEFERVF

The term IC50 denotes the point on the concentration scale where inhibition reaches its midpoint. The term inhibition denotes the relative decrease from the control value, in per cent. Turning to `CN(C)C(=O)c1cc2cnc(Nc3ccc(NC(=O)CCCCCCCN=C=S)cc3)nc2n1C1CCCC1`, the IC50 was determined as 0.145 µM on CDK6/cyclin D3 and 0.011 µM at CDK9/cyclin T1. For the same compound, the results for the Activity with A549 and with NCI-H1299 [1] were 6.11% and 3.64%, respectively. In addition, the result with NCI-H1299 [2] was Active. Moreover, the CLH in data set [3] is 70 µL/min/mg. Moreover, the inhibition was 11% in data set [4]; 84% in data set [5]; 58% in data set [6]; 87% in [7]; 41% in data set [8]; 5% in data set [9]. Besides, the inhibition in data set [10] was 28%; in data set [11], 0%; in [12], 4%; in data set [13], 40%; in [14] it was -2%; in data set [15], -7%. In addition, the inhibition in data set [16] came out at 22%; in [17], 9%; in data set [18] it was 85%; in [19] it was 8%; in [20] it was 13%.
